Screens: PubChem, several laboratories
ADAM10 inh = inhibitors of human ADAM10. AID 720582. recombinant ADAM10, EDANS/DABCYL FRET peptide cleavage, 3 h. inhibition, % at 7 µM. actives 0.62% (n = 370,000). O14672;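 active means inhibition above a per-campaign cutoff equal to the mean of compounds falling between control-based bounds plus 3 SD, cut at about 20% in these data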;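 further: 0% = DMSO wells while the 100% control is not disclosed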
Target sequence (O14672 214-748 limits assumed): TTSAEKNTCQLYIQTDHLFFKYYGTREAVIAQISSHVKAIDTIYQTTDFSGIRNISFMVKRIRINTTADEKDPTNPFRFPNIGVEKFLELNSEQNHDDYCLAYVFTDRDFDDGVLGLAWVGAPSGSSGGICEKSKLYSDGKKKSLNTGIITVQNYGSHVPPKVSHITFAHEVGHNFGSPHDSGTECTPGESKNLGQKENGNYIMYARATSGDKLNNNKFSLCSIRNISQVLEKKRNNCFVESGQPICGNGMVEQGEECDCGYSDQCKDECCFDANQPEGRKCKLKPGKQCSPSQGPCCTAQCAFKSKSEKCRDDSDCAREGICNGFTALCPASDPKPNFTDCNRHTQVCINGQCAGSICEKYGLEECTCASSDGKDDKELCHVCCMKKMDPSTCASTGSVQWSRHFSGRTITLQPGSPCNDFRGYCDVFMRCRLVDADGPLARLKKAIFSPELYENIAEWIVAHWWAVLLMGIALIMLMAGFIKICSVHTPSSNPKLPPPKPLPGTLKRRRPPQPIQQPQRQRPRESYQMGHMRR
SENP1 FRET inh = inhibitors of human SENP1 SUMO protease catalytic domain. Q9P0U3. recombinant SENP1 catalytic domain, CyPet-SUMO1-YPet FRET cleavage. inhibition, % at 10 µM. actives 0.21% (n = 360,000);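 active means inhibition at least 30% at 10 µM, raw YFP signal under a set limit, fluorescence ratio 0.5 to 1.5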;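 further: 0% = enzyme with DMSO and 100% = no enzyme wells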
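Material – human SENP1 catalytic domain · Input – SENP1 enzyme, 20 pM final · Compound dosing – single concentration of 10 µM compound, 0.5% DMSO final · Timing – enzyme reaction for 50 min at room temperature, dark · Measured by – FRET fluorescence in CFP and YFP emission channels · Control set – no-enzyme wells low, DMSO-plus-enzyme wells high control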
FAS-TE inh = inhibitors of human fatty acid synthase thioesterase domain; P49327; recombinant FAS-TE, OMFH fluorogenic substrate, fluorescence endpoint; inhibition, % at 15 µM; actives 0.67% (n = 360,000); AID 602261;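 active means compounds whose normalised, plate-corrected inhibition of enzyme fluorescence in the single-dose primary screen is 50% or more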;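 further: 0% = DMSO with enzyme and 100% = substrate without enzyme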
ADAM17 inh = inhibits human ADAM17 | P78536 | recombinant ADAM17, EDANS/DABCYL FRET peptide cleavage | inhibition, % at 6.95 µM | actives 0.83% (n = 370,000);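 active means inhibition above the mean of compounds lying between control limits plus 3 SD, set per campaign, cut at about 8.5% in these data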;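 further: 0% = DMSO-only wells as the low control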
ADAM10 ctr = ADAM10 inhibition, counter-screen for ADAM17 exosite hits; shares compounds with ADAM17 inh; recombinant ADAM10, EDANS/DABCYL FRET peptide cleavage, 3 h; inhibition, % at 6.95 µM; actives 47% (n = 2,900); AID 743256;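 active means mean inhibition over the triplicate runs exceeds the activity threshold set in the earlier primary screen, cut at about 20% in these data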;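 further: 0% = DMSO wells and 100% = marimastat wells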
ADAM17 confirm = confirmation of inhibitors of human ADAM17; shares compounds with ADAM17 inh; recombinant ADAM17, EDANS/DABCYL QFRET peptide cleavage; AID 743257; actives 65% (n = 2,900); inhibition, % at 6.95 µM;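 active means mean inhibition across replicates above the hit cutoff set in the primary screen, cut at about 8.5% in these data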;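 further: 0% = DMSO wells and 100% = marimastat wells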
Starred values were filed as active, the others as inactive; x = no result shown. Most compounds without a hit are left out; they make up all but 1.9% or so of the library.

SMILES | ADAM10 inh | SENP1 FRET inh | FAS-TE inh | ADAM17 inh | ADAM10 ctr | ADAM17 confirm
CCC(C)(C)C(=O)N1CCC(C(=O)NC2CCCc3ccccc32)CC1 (configuration not stated) | -1 | x | x | 0 | x | x
Cc1ccc(S(=O)(=O)N2CCN(C(=O)c3cccn3C)CC2)cc1 | -5 | x | x | -2 | x | x
C=CCn1c(-c2csc3c2CCC(C)C3)n[nH]c1=S (configuration not stated) | 6 | -1 | -6 | 11* | 18 | 13*
Cc1ccc(O)c(NC(=O)CSc2ccc(Cl)cc2)c1 | 13 | 1 | -1 | 4 | x | x
Cc1cccc(C(=O)Nc2cccc(OC(=O)c3cccc(C)c3)c2)c1 | 11 | 2 | 13 | 10* | 30* | 17*
O=C(N[C@@H](Cc1ccccc1)C(=O)OCc1ccccc1)c1nc[nH]c1C(=O)N1CCN(c2ccccc2)CC1 | 19 | -32 | 21 | 11* | 27* | 15*
CC(C)C[C@H](CO)N(Cc1ccccc1)S(=O)(=O)N(Cc1ccccc1)[C@@H](CO)CC(C)C | -3 | 0 | 32 | 13* | 47* | 26*
CCOC(=O)N1CCN(C(=O)C[C@H]2C[C@@]3(C(=O)OC)C(=C[C@H](C(C)C)O[C@@H]3C3CC3)N(Cc3cccc4ccccc34)C2=O)CC1 | -2 | x | x | -1 | x | x
COc1cc(COC(=O)Oc2ccc(CNC(C)=O)cc2OC)c([N+](=O)[O-])cc1OC | 15 | 0 | 24 | 10.0* | 3 | 3
CCCCNC(=O)O[C@H]1CC[C@@]23CCCN2C(=O)CCC[C@H]3C1 | -6 | x | x | 0 | x | x
CC(C)C(=O)N1CCN(c2ccc(NC(=O)c3cccs3)cc2)CC1 | 3 | 1 | -6 | 2 | x | x
COc1ccc(NC(=O)c2ccc(S(=O)(=O)N3CCCCC3)cc2)cc1OC | 18 | 2 | 1 | 9.0* | 10 | 10*
CC1(C(=O)NCc2cccc(C(F)(F)F)c2)CCN1Cc1ccc2ccccc2c1 (configuration not stated) | 12 | 0 | 33 | 4 | x | x
O=C(Cn1nnc(-c2ccncc2)n1)Nc1ccc(Oc2ccccc2)cc1 | -2 | x | x | 1 | x | x
S=c1[nH]nc(C2CCCCC2)n1/N=C/C=C/c1ccccc1 | 17 | 0 | 17 | 9.2* | 19 | 11*
CCOc1ccc(CCN2C(=S)N([C@@H](Cc3ccc(O)cc3)CN3CCCC3CN3C(=S)NC[C@@H]3Cc3ccc(O)cc3)C[C@@H]2CC(C)C)cc1 (some centres not stated) | 9 | 1 | -98 | 8.9* | 26* | 16*
C=CCNC(=S)NNC(=O)c1ccc(C)c(Cl)c1 | 12 | 1 | -2 | 12* | -2 | 1
CCSc1nnc(NC(=O)CCc2ccc(OC)cc2)s1 | 16 | 0 | -9 | 9.1* | 4 | 3
CC(C)C(=O)N1CCN(c2ccc(NC(=O)c3cccs3)cc2Cl)CC1 | 11 | 1 | 1 | 9.1* | 8 | 6
COc1ccc(Cn2c(SC)nc3ccccc32)cc1[N+](=O)[O-] | 16 | 2 | 12 | 8.7* | 10 | 2
COCc1cc(N2CCNC[C@@H]2C)ccc1N1CCN(Cc2ccccc2)[C@H](C)C1 | -12 | x | x | -6 | x | x
Cn1c(SCc2ccc(C(C)(C)C)cc2)nnc1-c1ccco1 | 5 | x | x | 1 | x | x
NS(=O)(=O)c1ccc(NC(=O)/C=C/c2cccs2)cc1 | 15 | 0 | -5 | 10* | -6 | 3
COC(=O)c1cc(C(=O)OC)n(Cc2ccc(C)cc2)c1C | 7 | -3 | 14 | 9.2* | 0 | 3
Oc1ccc(C[C@H]2CNC(=S)N2CC2CCCN2C[C@H](Cc2ccc(O)cc2)N2C[C@H](Cc3ccc(O)cc3)N(CC3CCCCCC3)C2=S)cc1 (some centres not stated) | 23* | -3 | -70 | 9.2* | 31* | 18*
SMILES | ADAM10 inh | SENP1 FRET inh | FAS-TE inh | ADAM17 inh | ADAM10 ctr | ADAM17 confirm
N=c1c2c(ccn1CCCCc1ccccc1)Oc1ccc3ccccc3c1C2c1ccccc1 (configuration not stated) | 20 | x | x | 9.6* | 20* | 14*
Cc1ccc(C(=O)NCCNc2ccc([N+](=O)[O-])cc2C(F)(F)F)cc1 | 14 | 2 | 40 | 8.8* | 20* | 12*
Cc1cc(C)c(N=C2SCC(=O)N2Cc2ccco2)c(C)c1 | -3 | -3 | 19 | 1 | x | x
COC(=O)c1cc(-c2cc(Cl)cc(Cl)c2)c(=O)n2c1CCC2 | -5 | x | x | -5 | x | x
COc1ccccc1N=C1SCC(=O)N1Cc1ccco1 | -2 | -1 | -4 | 8.9* | 5 | 4
COC(=O)[C@]12C[C@H](CC(=O)N3CCCCC3)C(=O)N(Cc3cccc4ccccc34)C1=C[C@H](C1CCCC1)O[C@@H]2C | 9 | x | x | 4 | x | x
O=[N+]([O-])CC(c1ccccc1)c1c[nH]c2ccccc12 (configuration not stated) | -1 | 0 | 10 | -3 | x | x
COC(=O)[C@@]1(OC(C)=O)CC(OC(C)=O)[C@H](OC(C)=O)[C@H](OC(C)=O)C1Br (some centres not stated) | -1 | x | x | -2 | x | x
CN(CCc1ccccc1)C(=O)c1ccc(NC(=O)Cc2ccc(NC(=O)C3CCN(C(=O)C4CCCC4)CC3)cc2)cc1 | 5 | 3 | -5 | 11* | 9 | 9.8*
Cc1ccc(NS(=O)(=O)c2ccc(NC(=O)CSc3ccc(Cl)cc3)cc2)c(C)c1 | 17 | 0 | 28 | 9.0* | 28* | 11*
Nc1nc(CSC(=S)N2CCN(c3ccccc3)CC2)nc(Nc2ccccc2)n1 | 17 | -1 | 24 | 9.2* | 24* | 16*
CCOc1cc(S(=O)(=O)n2cc(-c3ccc(F)cc3)c(N)n2)cc(OCC)c1OCC | 18 | 2 | 20 | 11* | 31* | 18*
C[C@H]1[C@@H](OC(=O)N2CCOCC2)CC[C@@]23CCCN2C(=O)CCC[C@@H]13 | 3 | x | x | -1 | x | x
CCC(CC)NC(=O)c1cc2c(C)nn(Cc3ccccc3Cl)c2s1 | 3 | -1 | 14 | 3 | x | x
CCOC(=O)CC[C@H]1CC[C@]2(CCCN(C(=O)c3ccco3)C2)O1 | -12 | x | x | -4 | x | x
Cc1ccc(Nc2nc(N)nc(CSC(=S)N3CCN(c4ccccc4)CC3)n2)cc1 | -4 | 1 | -2 | 1 | x | x
CC(C)(C)OC(=O)[C@H](Cc1ccccc1)NC(=O)c1[nH]cnc1C(=O)N[C@@H](Cc1ccccc1)C(=O)OCc1ccccc1 | 16 | 4 | 16 | 8 | x | x
